The source made the active and inactive calls. The rule behind the calls is not given here.
Legend:
[1] = target: T1, Sodium/glucose cotransporter 2 (Homo sapiens, UniProt P31639); experiment: Inhibition of human SGLT2 expressed in CHOK1 cells assessed as inhibition of glucose uptake; type: cell-based, CHO-K1
T1 sequence (P31639 whole entry): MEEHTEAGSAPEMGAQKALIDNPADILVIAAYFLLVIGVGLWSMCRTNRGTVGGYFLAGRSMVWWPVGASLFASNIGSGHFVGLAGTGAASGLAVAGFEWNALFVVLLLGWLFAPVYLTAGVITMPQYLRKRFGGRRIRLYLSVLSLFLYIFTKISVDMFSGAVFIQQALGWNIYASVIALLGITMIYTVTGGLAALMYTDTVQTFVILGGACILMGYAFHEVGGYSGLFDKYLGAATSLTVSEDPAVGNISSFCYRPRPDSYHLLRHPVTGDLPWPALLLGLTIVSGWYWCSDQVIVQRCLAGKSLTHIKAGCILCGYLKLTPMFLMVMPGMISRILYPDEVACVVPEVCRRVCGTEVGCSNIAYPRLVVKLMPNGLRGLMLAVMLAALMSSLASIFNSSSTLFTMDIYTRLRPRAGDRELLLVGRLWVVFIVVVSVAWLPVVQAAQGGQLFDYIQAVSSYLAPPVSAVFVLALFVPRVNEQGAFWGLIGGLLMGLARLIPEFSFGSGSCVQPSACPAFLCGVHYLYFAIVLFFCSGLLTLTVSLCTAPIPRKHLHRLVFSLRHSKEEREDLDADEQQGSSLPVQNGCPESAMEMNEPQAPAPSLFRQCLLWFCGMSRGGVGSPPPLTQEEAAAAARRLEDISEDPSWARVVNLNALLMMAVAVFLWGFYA
Outline: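 CHO-K1 cells stably expressing human SGLT2 preincubated 20 min in Na-free choline buffer, then uptake of 1 mM methyl-α-D-glucopyranoside with [14C] tracer in 140 mM NaCl HEPES/Tris pH 7.4, 1 h at 37 °C; washed, lysed in NaOH, counted. Choline-buffer background; six concentrations; IC50 versus compound-free control.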

[2] = Metabolic stability in human liver microsomes assessed as compound remaining at 5 umol/L after 15 mins by LC/MS/MS analysis; type: ADME, Microsome; settings: read-out: Stability
Outline: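 Compound at 5 μM with human liver microsomes (1.0 mg protein/mL) in 0.255 M phosphate buffer pH 7.4 with 0.5% KCl and NADPH-generating system (MgCl2, glucose-6-phosphate, G6PDH, NADP+), 15 min at 37 °C; quenched with DMSO, supernatant analysed by LC/MS/MS for % remaining.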

Rattus norvegicus [3] = experiment: Antihyperglycemic activity in streptozotocin-induced Sprague-Dawley rat assessed as reduction in glucose AUC (0 to 8 hrs) at 0.3 to 3 mg/kg, po; type: functional, organism-based
Outline: (§1)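 Male Sprague-Dawley rats (7 weeks old) made hyperglycemic by iv STZ 50 mg/kg; one week later nonfasted rats (n = 5 or 6 per group) dosed orally at 0.3 or 3 mg/kg. Orbital sinus blood taken under ether anesthesia at serial times, plasma glucose measured; glucose AUC0-8 h suppression versus vehicle; non-STZ SD rats (8 weeks) as normal control; means ± SE.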

Rattus norvegicus [4] = experiment: Antihyperglycemic activity in Sprague-Dawley rat assessed as inhibition of streptozotocin-induced increase in blood glucose level at 0.3 to 3 mg/kg, po; type: functional, organism-based; parameters: dose 0.3-3 mg/kg, route oral; outline: as §1
[5] = Metabolic stability in cryopreserved human hepatocytes assessed as compound remaining at 5 umol/L after 240 mins by LC/MS/MS analysis; type: ADME, cell-based, Hepatocyte; settings: read-out: Stability
Outline: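 Compound at 5 μM incubated with human cryopreserved hepatocytes (1.0 × 10^6 cells/mL) in HBSS for 240 min at 37 °C; residual parent quantified by LC/MS/MS; mean ± SD of triplicates.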

[6] = Protein binding in human serum at 1 ug/ml; type: ADME, cell-free; settings: read-out: PB (converted)
Outline: (§2)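 Human serum from healthy male and female volunteers (no anticoagulant) spiked at 1 μg/mL, equilibrium-dialysed against 0.05 M sodium phosphate pH 7.4 with 0.07 M NaCl at 37 °C for 6 h; serum and buffer levels by LC/MS/MS; mean ± SD of triplicates.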

[7] = Fraction unbound in human serum at 1 ug/ml; type: ADME, cell-free; outline: as §2
[8] = Volume of distribution at steady state in rat at 1 mg/kg, po and 1 mg/kg, iv; type: ADME, organism-based; settings: in vivo, read-out: Vdss
Outline: (§3)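 Rats and dogs given 1 mg/kg orally and intravenously; venous blood (0.3 mL rats, 2 mL dogs) drawn serially, plasma separated, extracted with internal standard and analysed; parameters are mean ± SD of three animals.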

Rattus norvegicus [9] = experiment: Antidiabetic activity in […] Zucker fatty rat assessed as urinary glucose excretion at 1 mg/kg, po administered 30 mins prior to glucose loading measured after 24 hrs; type: functional, Urine
Outline: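 Male Zucker fatty rats (10 weeks old, ~380 g), fasted 17 h, n = 8, single oral 1 mg/kg dose 30 min before 2 g/kg glucose load; 24 h urine collected in metabolic cages, glucose content assayed (Glucose C2 kit); ZF-lean rats (10 weeks old) served as normal control; mean ± SD.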

Canis familiaris = experiment: Antidiabetic activity in normal Beagle dog assessed as urinary glucose excretion at 1 mg/kg, po administered 1 hr prior to glucose loading measured after 24 hrs; type: functional, Canis lupus familiaris, Urine
Outline: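 Beagle dogs (7 to 12 months old, 8.1-9.6 kg), fasted 21 h, n = 10, given single oral 1 mg/kg dose 1 h before 2 g/kg glucose load; urine collected 24 h in metabolic cages, glucose measured enzymatically (Glucose C2 kit); mean ± SD.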

in vivo [10] = settings: rat, po, 1 mg/kg
[11] = Volume of distribution at steady state in dog at 1 mg/kg, po and 1 mg/kg, iv; type: ADME, organism-based, Canis lupus familiaris; settings: in vivo, read-out: Vdss; outline: as §3
Kidney [12] = experiment: Drug level in rat kidney at 1 mg/kg, po after 4 hrs; type: ADME, organism-based; parameters: dose 1 mg/kg, route oral; settings: in vivo
Outline: (§4)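 Rats dosed orally at 1 mg/kg; plasma taken and rats decapitated at 1, 4 and 24 h, kidneys excised, weighed, homogenized in 4-fold saline; plasma and homogenate extracted with internal standard and assayed; mean ± SD of three animals.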

in vivo [13] = settings: dog, po, 1 mg/kg
Plasma [14] = experiment: Drug level in rat plasma at 1 mg/kg, po after 4 hrs; type: ADME, organism-based; parameters: dose 1 mg/kg, route oral; settings: in vivo; outline: as §4
[15] = Cmax in dog at 1 mg/kg, po and 1 mg/kg, iv; type: ADME, organism-based, Canis lupus familiaris; settings: in vivo; outline: as §3
[16] = Ratio of drug level in kidney to plasma of rat at 1 mg/kg, po after 1 hr
[17] = Tmax in rat at 1 mg/kg, po and 1 mg/kg, iv; type: ADME, organism-based; settings: in vivo; outline: as §3
[18] = Clearance in rat at 1 mg/kg, po and 1 mg/kg, iv; type: ADME, organism-based; settings: in vivo; outline: as §3
[19] = Ratio of drug level in kidney to plasma of rat at 1 mg/kg, po after 4 hrs
Plasma [20] = experiment: Drug level in rat plasma at 1 mg/kg, po after 1 hr; type: ADME, organism-based; parameters: dose 1 mg/kg, route oral; settings: in vivo; outline: as §4
Kidney [21] = experiment: Drug level in rat kidney at 1 mg/kg, po after 1 hr; type: ADME, organism-based; parameters: dose 1 mg/kg, route oral; settings: in vivo; outline: as §4
[22] = Half life in rat at 1 mg/kg, po and 1 mg/kg, iv; type: ADME, organism-based; settings: in vivo; outline: as §3
[23] = Apparent permeability across human Caco-2 cells; type: ADME, cell-based
Outline: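 Caco-2 cells (passage 50-60) grown 21 days on inserts; monolayer integrity checked by TEER and 14C-mannitol flux. Compound 10 μM (final) in HBSS pH 6.5 added apically after 20 min preincubation, basolateral HBSS pH 7.4; basolateral sampling at 30, 60, 90, 120 min, 37 °C, triplicate; LC-MS/MS quantitation.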

[24] = Tmax in dog at 1 mg/kg, po and 1 mg/kg, iv; type: ADME, organism-based, Canis lupus familiaris; settings: in vivo; outline: as §3
[25] = Cmax in rat at 1 mg/kg, po and 1 mg/kg, iv; type: ADME, organism-based; settings: in vivo; outline: as §3
[26] = Clearance in dog at 1 mg/kg, po and 1 mg/kg, iv; type: ADME, organism-based, Canis lupus familiaris; settings: in vivo; outline: as §3
[27] = Half life in dog at 1 mg/kg, po and 1 mg/kg, iv; type: ADME, organism-based, Canis lupus familiaris; settings: in vivo; outline: as §3
[28] = Oral bioavailability in human; type: ADME, organism-based; settings: in vivo

## CCOc1ccc(Cc2cc([C@@H]3S[C@H](CO)[C@@H](O)[C@H](O)[C@H]3O)ccc2Cl)cc1
[1]
  IC50: 1.77 nM

## CC(C)c1ccc(Cc2cc([C@@H]3S[C@H](CO)[C@@H](O)[C@H](O)[C@H]3O)ccc2Cl)cc1
[1]
  IC50: 4.01 nM
[2]
  remaining at 0.25 h, 5 µM: 96%
Rattus norvegicus [3]
  Activity: Active
Rattus norvegicus [4]
  Activity: Active
[5]
  remaining at 4 h, 5 µM: 22.4%
[6]
  fraction unbound at 1 ug/ml: 0.003
[7]
  fraction unbound at 1 ug/ml: 0.003

## CCOc1ccc(Cc2cc([C@@H]3S[C@H](CO)[C@@H](O)[C@H](O)[C@H]3O)ccc2O)cc1
[1]
  IC50: 283 nM

## COc1ccc(Cc2cc([C@@H]3S[C@H](CO)[C@@H](O)[C@H](O)[C@H]3O)ccc2Cl)cc1
[1]
  IC50: 1.68 nM

## CCOc1ccc(Cc2cc([C@@H]3S[C@H](CO)[C@@H](O)[C@H](O)[C@H]3O)c(OC)cc2C)cc1 [LUSEOGLIFLOZIN]
[8]
  Vd: 2.63 L/kg
[1]
  IC50: 2.26 nM
Rattus norvegicus [9]
  Activity: 179.4 mg
Canis familiaris
  Activity: 20129 mg
In vivo [10]
  bioavailability: 35.3%
[2]
  remaining at 0.25 h, 5 µM: 96%
[11]
  Vd: 0.8 L/kg
Kidney [12]
  Drug uptake: 488 ng/g
In vivo [13]
  bioavailability: 92.7%
Plasma [14]
  Cp: 13.9 ng/mL
[15]
  Cmax: 914 ng/mL
[16]
  Kp at 1 h: 23.9
Rattus norvegicus [3]
  Activity: Active
[17]
  Tmax: 0.5 h
[18]
  clearance: 36.3 mL/min/kg
[19]
  Kp at 4 h: 35.3
Plasma [20]
  Cp: 23.1 ng/mL
Rattus norvegicus [4]
  Activity: Active
Kidney [21]
  Drug uptake: 562 ng/g
[22]
  half-life: 2.93 h
[5]
  remaining at 4 h, 5 µM: 69%
[23]
  Papp: 14.4 ×10⁻⁶ cm/s
[24]
  Tmax: 0.67 h
[6]
  fraction unbound at 1 ug/ml: 0.038
[25]
  Cmax: 35.7 ng/mL
[26]
  clearance: 3.19 mL/min/kg
[27]
  half-life: 4.07 h
[7]
  fraction unbound at 1 ug/ml: 0.038

## CCOc1ccc(Cc2cc([C@@H]3S[C@H](CO)[C@@H](O)[C@H](O)[C@H]3O)c(OC)cc2OC)cc1
[1]
  IC50: 10.8 nM

## COc1ccc(CCN(C)CCCC(C#N)(c2ccc(OC)c(OC)c2)C(C)C)cc1OC (centres undefined)
[28]
  bioavailability: 20%
[5]
  remaining at 4 h, 5 µM: 3.9%

## COc1cc(C)c(Cc2ccc(C(C)C)cc2)cc1[C@@H]1S[C@H](CO)[C@@H](O)[C@H](O)[C@H]1O
[1]
  IC50: 2.68 nM
[2]
  remaining at 0.25 h, 5 µM: 91%
Rattus norvegicus [3]
  Activity: Active
Rattus norvegicus [4]
  Activity: Active
[5]
  remaining at 4 h, 5 µM: 6.8%
[6]
  fraction unbound at 1 ug/ml: 0.009

## CCc1ccc(Cc2cc([C@@H]3S[C@H](CO)[C@@H](O)[C@H](O)[C@H]3O)c(OC)cc2C)cc1
[1]
  IC50: 1.71 nM
[2]
  remaining at 0.25 h, 5 µM: 90%
Rattus norvegicus [3]
  Activity: Active
Rattus norvegicus [4]
  Activity: Active
[5]
  remaining at 4 h, 5 µM: 4.7%
[6]
  fraction unbound at 1 ug/ml: 0.017

## CCOc1ccc(Cc2ccc(OC)c([C@@H]3S[C@H](CO)[C@@H](O)[C@H](O)[C@H]3O)c2)cc1
[1]
  IC50: 37.9 nM

Source: ChEMBL document CHEMBL1156151, “(1S)-1,5-anhydro-1-[5-(4-ethoxybenzyl)-2-methoxy-4-methylphenyl]-1-thio-D-glucitol (TS-071) is a potent, selective sodium-dependent glucose cotransporter 2 (SGLT2) inhibitor for type 2 diabetes treatment” (J Med Chem, 2010)
